# From PubChem BioAssay
# Only a sample is shown.
# Apaf1 activ – human Apaf-1 activation | Apaf-1 apoptosome caspase-3 activation, DEVD-Rh110 fluorescence; active compounds read low | 330,000 compounds, 0.31% hits | AID 489031 | activity change, negative = activation, % at 20 µM;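 active = activity change at or below -40% at 20 µM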
# Target sequence (O14727 whole entry, looked up): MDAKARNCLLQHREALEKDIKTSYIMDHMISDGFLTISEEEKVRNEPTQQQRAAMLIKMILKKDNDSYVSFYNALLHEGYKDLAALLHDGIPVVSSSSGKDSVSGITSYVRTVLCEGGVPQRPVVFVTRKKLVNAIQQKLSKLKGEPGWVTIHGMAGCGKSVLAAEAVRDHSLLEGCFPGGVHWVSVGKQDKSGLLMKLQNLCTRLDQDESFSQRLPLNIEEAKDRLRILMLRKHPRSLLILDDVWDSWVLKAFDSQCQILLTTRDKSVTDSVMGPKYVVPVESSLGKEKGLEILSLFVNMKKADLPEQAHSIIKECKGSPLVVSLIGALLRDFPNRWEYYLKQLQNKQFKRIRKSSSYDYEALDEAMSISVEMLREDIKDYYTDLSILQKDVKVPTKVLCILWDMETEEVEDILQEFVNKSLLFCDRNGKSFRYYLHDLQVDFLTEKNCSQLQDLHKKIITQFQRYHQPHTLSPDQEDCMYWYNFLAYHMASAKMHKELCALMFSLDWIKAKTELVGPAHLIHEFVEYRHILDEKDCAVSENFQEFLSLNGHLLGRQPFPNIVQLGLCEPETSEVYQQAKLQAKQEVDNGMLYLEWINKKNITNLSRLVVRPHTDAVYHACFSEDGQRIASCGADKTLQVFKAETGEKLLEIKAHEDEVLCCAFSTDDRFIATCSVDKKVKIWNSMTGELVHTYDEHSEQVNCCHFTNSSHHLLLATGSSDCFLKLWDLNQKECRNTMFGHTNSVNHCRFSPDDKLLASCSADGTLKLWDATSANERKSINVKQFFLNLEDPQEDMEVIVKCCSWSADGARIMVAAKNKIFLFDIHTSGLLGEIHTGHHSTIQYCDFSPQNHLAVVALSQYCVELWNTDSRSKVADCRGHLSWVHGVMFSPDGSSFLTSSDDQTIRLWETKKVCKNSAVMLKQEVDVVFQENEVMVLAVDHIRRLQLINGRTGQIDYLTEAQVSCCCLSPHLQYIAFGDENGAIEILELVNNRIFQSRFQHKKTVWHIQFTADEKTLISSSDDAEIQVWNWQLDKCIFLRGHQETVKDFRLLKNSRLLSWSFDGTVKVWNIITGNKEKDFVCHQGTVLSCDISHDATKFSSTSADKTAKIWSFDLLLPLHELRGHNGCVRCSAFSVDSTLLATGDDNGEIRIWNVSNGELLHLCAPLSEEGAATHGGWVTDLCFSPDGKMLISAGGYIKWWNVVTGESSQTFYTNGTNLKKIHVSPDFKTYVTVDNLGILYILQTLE
#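 system = biochemical Apaf-1 apoptosome reconstitution | buffer or medium = 20 mM HEPES pH 7.5 with CHAPS, BSA | also added = dATP and cytochrome c as apoptosome triggers, (Z-DEVD)2-Rh110 substrate | incubation = 30 min compound preincubation and 50 min reaction, both room temperature | measured by = fluorescence, 540 nm emission, 480 nm excitation | read-out basis = Caspase-3 cleavage activity downstream of Apaf-1 activation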
# Active calls of the source: *.
SMILES,Apaf1 activ
[O-]/C(=C(\C(=S)Nc1cccc2ccccc12)[n+]1ccccc1)c1ccc(Cl)s1,47.0
C#CCOCCOCCOCCNc1nc(N2CCN(C(=O)[C@H](Cc3ccc(O)cc3)n3cc([C@@H](N)C(C)CC)nn3)CC2)nc(N2CCN(C(=O)[C@H](Cc3cc4ccccc4[nH]3)n3cc([C@@H](N)Cc4ccc(O)cc4)nn3)CC2)n1 (stereo partly drawn),55.6
CC(=O)Nc1ccc(C(=O)COC(=O)c2nc3nc(C)cc(C)n3n2)cc1,41.2
C=C(C)C(=O)Nc1cccc(C2=NOC3(C2)C[C@@H](C(N)=O)N(C(=O)c2ccc(OC)cc2)C3)c1 (stereo partly drawn),-339.8*
CCCN(CC(=O)Nc1ccccc1C)C(=O)c1sc2ccccc2c1Cl,60.6
Fc1ccc(N2CCN(c3nc(CN4CCOCC4)nc4scc(-c5ccccc5)c34)CC2)cc1,41.4
COc1ccc2c(c1)Cc1sc(NC(=O)c3ccco3)nc1-2,85.4
N#C/C(=C/c1ccc(OCc2ccc(C(=O)O)cc2)c(Br)c1)c1cccc(F)c1,-335.2*
Nc1cc(N2CCCC2)c(Cl)cc1[N+](=O)[O-],42.6
COCCN1C(=S)N[C@@H](c2cccc(F)c2)C(C(=O)OC)=C1C,57.4
O=C(c1ccc2nc(-c3ccco3)c(-c3ccco3)nc2c1)N1CCN(c2ccccc2)CC1,40.2
CCN(CC)CC(=O)Nc1c(C)cccc1C,-4.6
CCCCn1c2ccccc2c2nnc(SCC(=O)NC3=NN=C(c4ccccc4)CS3)nc21,-68.9*
Cc1cc(=O)n(-c2ccc3ccccc3n2)[nH]1,85.7
C#CCOCCOCCOCCNc1nc(N2CCN(C(=O)CCCCCCCCCCNC(=O)Cn3cc(CCCCCN)nn3)CC2)nc(N2CCN(C(=O)CCCCCCCCCCNC(=O)[C@H]([C@@H](C)CC)n3cc(CCCCN=C(N)N)nn3)CC2)n1,85.4
CCN(CC)CCCNc1ccc(-c2nnc(-c3ccc(OCC(C)C)cc3)o2)cn1,41.4
COc1ccc(NS(=O)(=O)c2cccc(C(=O)N/N=C/c3cn(-c4ccccc4)nc3-c3ccc(OC)cc3)c2)cc1,-44.6*
CC(C)=CCC/C(C)=C/CNC(=O)C[C@H]1C[C@H](C(=O)N2CCOCC2)[C@@]2(C)c3[nH]c4cc(-c5ccco5)ccc4c3CCN2C1=O,44.4
CCOc1ccc(NC(=O)CCS(=O)(=O)c2ccc(Br)cc2)cc1,-109.0*
c1ccc(CN(CC2=NCCN2)c2ccccc2)cc1,-4.3
COC(=O)c1c(NC(=O)c2ccc(OC(C)C)cc2)sc2c1CC(C)(C)NC2(C)C,53.4
CCN1CCN(CCNC(=O)c2ccc(/C=C3\Sc4ccccc4N(Cc4ccccc4F)C3=O)cc2)CC1,41.3
COc1cc(C)c2c(c1C=O)Oc1c(c(C)c(O)c3c1C(O)OC3=O)OC2=O (stereo not drawn),55.8
CN1CCC[C@@H]1CCNC(=O)c1c(-c2ccc3c(c2)OCO3)noc1-c1ccsc1,40.4
CCN(CCO)c1ccc(NC(=S)Nc2cccc(S(=O)(=O)N(C)C)c2)cc1,42.9
SMILES,Apaf1 activ
C[C@H](O)CC(=O)O,-8.0
CCc1cc(CNC(=O)c2ccc(OC3CCN(CCc4ccccc4)CC3)cc2)on1,-41.4*
COc1ccc(NC(=O)CN2C(=O)S/C(=C/c3cccn3-c3ccc(C(=O)O)cc3)C2=O)cc1,-239.7*
CCOC(=O)c1c(C)oc2c1c(C=NCCC(=O)O)c(O)c1ccccc12,81.0
COc1ccc(NC(=O)c2ccc(-c3ccc(-c4noc(C)n4)cc3C)cc2)cc1N1CCN(C)CC1,56.9
CCN1CCc2c(sc(NC(=O)c3ccc(C(=O)c4ccccc4)cc3)c2C(N)=O)C1,43.6
CCCCOc1cc(NCc2ccccc2)c2ncn(C(C)C)c2c1,61.2
c1ccc2c(C[C@@H]3CNCCN3CCC34CC5CC(CC(C5)C3)C4)cccc2c1,65.7
CCC(CO)Oc1cc(NCc2cccc(C)c2)c2ncn(C(C)C)c2c1 (stereo not drawn),54.2
COc1ccc(CCn2c(N)c(C(=O)NCc3ccco3)c3nc4ccccc4nc32)cc1OC,62.8
Cc1ccc(C(=O)NC(C)c2nc3ccccc3n2CC(=O)Nc2c(C)cc(C)cc2C)cc1 (stereo not drawn),-100.0*
O=C(Cc1ccc(Br)cc1)Nc1ccccc1N1CCCC1,-65.5*
CC(NC(=O)CC1CCCCC1)c1ccccc1 (stereo not drawn),-109.4*
CCCNC(=O)OC[C@H]1O[C@H](CCO/N=C(\C)CCN2CCc3nc(-c4ccccc4)c(-c4ccccc4)cc3C2)C=C[C@@H]1Oc1ccc(OC)cc1,52.8
CC(CS(=O)(=O)c1ccc2c(c1)NC(=O)CS2)C(=O)NCc1ccccc1Cl (stereo not drawn),-158.0*
C=CCNC(C(=O)Nc1cccc(OC)c1)c1ccccc1 (stereo not drawn),42.9
Cc1ccc(OCC(=O)N(Cc2nnc(-c3ccccc3Cl)o2)C2CC2)cc1C,56.2
O=C(O)CCC1c2cc3c4cc2OC2Oc5cc6c(cc51)C(CCC(=O)O)c1cc5c7cc1OC(O6)c1cc6cc(c1)Oc1cc(cc(C(=O)O)c1)Oc1cc8cc(c1)C(Oc1cc(c(cc1C5CCC(=O)O)C3CCC(=O)O)OC(O4)c1cc(cc(c1)Oc1cc(cc(C(=O)O)c1)O8)Oc1cc(cc(C(=O)O)c1)Oc1cc(cc2c1)Oc1cc(cc(C(=O)O)c1)O6)O7 (stereo not drawn),98.7
OCCN1CCN(CCCN2c3ccccc3Sc3ccc(Cl)cc32)CC1,45.7
Cc1cc(C)c(S(=O)(=O)Nc2ccc3c4c(cccc24)CC3)c(C)c1,43.0
O=C(Cn1nc(-c2ccccc2Cl)ccc1=O)Nc1ccccc1-c1ccccc1,55.8
CN(Cc1cnc2nc(N)nc(N)c2n1)c1ccc(C(=O)N[C@@H](CCC(=O)O)C(=O)O)cc1,3.1
CCOc1cc(/C=C2\C(=O)N(CCC#N)N=C2C)ccc1OCC(N)=O,57.8
COc1cccc2nc3cc(C)c(C)cc3nc12,83.6
NC(=O)c1cc(N)ccc1N1CCCC1,43.6
SMILES,Apaf1 activ
CCC(C)Sc1ccc(-c2nc3cnccn3c2NC2CCCCC2)cc1 (stereo not drawn),45.2
CCc1ccc(NC(=S)Nc2cccc3cnccc23)cc1,88.6
CC(=O)N(C1=C(Cl)C(=O)c2ccccc2C1=O)C1CCCCC1,85.4
O=C(NCCc1c[nH]c2ccccc12)OCCSS(=O)(=O)O,-93.5*
N#Cc1c(NCCO)nc(NCc2ccccc2)c2c1CCN(Cc1ccccc1)C2,60.0
CCOC(=O)c1c(CSC(=N)N)n(-c2ccc(C)cc2)c2cc(Br)c(OC(C)=O)cc12,45.8
CC/C(=C(\c1ccc(O)cc1)c1ccc(OCCN(C)C)cc1)c1ccccc1,65.3
CC(C)(C)c1ccc(-c2nn(CCC#N)cc2/C=N/O)cc1,49.9
CN(C)c1ccc(NC(=O)Oc2ccccc2)cc1,48.3
